ChEMBL document CHEMBL4359813, “Synthesis and antimycobacterial activity of imidazo[1,2-b][1,2,4,5]tetrazines” (2019)
Converted amounts (≈) assume the structure as drawn. The source made the active and inactive calls. The rule behind the calls is not given here.

Key:
[1] = system: Mycolicibacterium smegmatis MC2 155; assay: Inhibition of STPK in Mycobacterium smegmatis MC2 155 expressing aminoglycoside phophotransferase-8 assessed as growth inhibition at 50 nmol/disk after 18 hrs in presence of kanamycin by paper disk method
[2] = system: Mycobacterium tuberculosis; assay: Antimycobacterial activity against Mycobacterium tuberculosis H37Rv in liquid medium; assay type: functional
Method in brief: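 M. tuberculosis H37Rv; MIC determined in liquid medium on the automated Bactec MGIT 960 system.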

[3] = system: Mycolicibacterium smegmatis; assay: Antimycobacterial activity against Mycobacterium smegmatis MC2 155 in liquid medium after 48 hrs by two-fold serial dilution method; assay type: functional; conditions: MC2 155, 48 h
Method in brief: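 M. smegmatis mc2 155 grown overnight in Lemco-Tw broth, diluted 1:200 in fresh broth. […] Top wells could carry 4% DMSO. Incubated 48 h at 37 °C with shaking at 250 rpm. MIC is the lowest concentration with no visible growth.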

[4] = system: Mycolicibacterium smegmatis; assay: Antimycobacterial activity against Mycobacterium smegmatis MC2 155 in solid medium by two-fold serial dilution method; assay type: functional
Method in brief: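 M290 soybean-casein agar plates carried two-fold compound dilutions, 8–64 or 8–128 µg/ml, some with extra 20 or 25 µg/ml plates.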

[5] = system: Mycolicibacterium smegmatis; assay: Antimycobacterial activity against Mycobacterium smegmatis atR9 in liquid medium after 48 hrs by two-fold serial dilution method; assay type: functional; conditions: atR9, 48 h
Method in brief: (§1)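 M. smegmatis resistant mutants were isolated on M290 agar containing 3.5-4× MIC of the test compound at 30°C and resistance was reconfirmed. MIC was then run in Lemco-Tw broth (Tween-80 0.05%). An overnight culture was diluted 1:200, and two-fold serial dilutions in DMSO were added. Plates were incubated at 37°C and 250 rpm for 48 h. MIC was read as the lowest concentration with no visible growth.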

[6] = system: Mycolicibacterium smegmatis; assay: Antimycobacterial activity against Mycobacterium smegmatis atR14 in liquid medium after 48 hrs by two-fold serial dilution method; assay type: functional; conditions: atR14, 48 h; method in brief: as §1
[7] = system: Mycolicibacterium smegmatis; assay: Antimycobacterial activity against Mycobacterium smegmatis atR17 in liquid medium after 48 hrs by two-fold serial dilution method; assay type: functional; conditions: atR17, 48 h; method in brief: as §1
[8] = system: Mycolicibacterium smegmatis; assay: Antimycobacterial activity against Mycobacterium smegmatis atR19 in liquid medium after 48 hrs by two-fold serial dilution method; assay type: functional; conditions: atR19, 48 h; method in brief: as §1
[9] = system: Mycolicibacterium smegmatis; assay: Antimycobacterial activity against Mycobacterium smegmatis atR1 in liquid medium after 48 hrs by two-fold serial dilution method; assay type: functional; conditions: atR1, 48 h; method in brief: as §1
[10] = system: Mycolicibacterium smegmatis; assay: Antimycobacterial activity against Mycobacterium smegmatis atR8 in liquid medium after 48 hrs by two-fold serial dilution method; assay type: functional; conditions: atR8, 48 h; method in brief: as §1
[11] = system: Mycolicibacterium smegmatis; assay: Antimycobacterial activity against Mycobacterium smegmatis atR10 in liquid medium after 48 hrs by two-fold serial dilution method; assay type: functional; conditions: atR10, 48 h; method in brief: as §1
[12] = system: Mycolicibacterium smegmatis; assay: Antimycobacterial activity against Mycobacterium smegmatis atR11 in liquid medium after 48 hrs by two-fold serial dilution method; assay type: functional; conditions: atR11, 48 h; method in brief: as §1
[13] = system: Mycolicibacterium smegmatis; assay: Antimycobacterial activity against Mycobacterium smegmatis atR33 in liquid medium after 48 hrs by two-fold serial dilution method; assay type: functional; conditions: atR33, 48 h; method in brief: as §1
[14] = system: Mycolicibacterium smegmatis; assay: Antimycobacterial activity against Mycobacterium smegmatis atR37 in liquid medium after 48 hrs by two-fold serial dilution method; assay type: functional; conditions: atR37, 48 h; method in brief: as §1
[15] = system: Mycolicibacterium smegmatis; assay: Antimycobacterial activity against Mycobacterium smegmatis atR40 in liquid medium after 48 hrs by two-fold serial dilution method; assay type: functional; conditions: atR40, 48 h; method in brief: as §1
[16] = system: Mycolicibacterium smegmatis; assay: Antimycobacterial activity against Mycobacterium smegmatis atR2 in liquid medium after 48 hrs by two-fold serial dilution method; assay type: functional; conditions: atR2, 48 h; method in brief: as §1
[17] = system: Mycolicibacterium smegmatis; assay: Antimycobacterial activity against Mycobacterium smegmatis atR8 assessed as decrease in drug resistance development at 200 nmol/disc after 2 to 3 days by paper disc method; assay type: functional, organism-based
Method in brief: (§2)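 Drug-resistant M. smegmatis mc2 155 mutants, isolated on M290 agar with 3.5-4× MIC of compound and resistance re-confirmed, grown in Middlebrook 7H9 (OADC, 0.1% Tween-80, 0.4% glycerol) to OD600 1.2. Diluted 1:9:10 culture:water:M290 and poured as top layer on M290 agar. Impregnated paper discs applied; 37 °C for 2–3 days. Halos measured to nearest 1 mm; triplicates, mean ± SD versus control strain.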

[18] = system: Mycolicibacterium smegmatis; assay: Antimycobacterial activity against Mycobacterium smegmatis atR9 assessed as decrease in drug resistance development at 200 nmol/disc after 2 to 3 days by paper disc method; assay type: functional, organism-based; method in brief: as §2
[19] = system: Mycolicibacterium smegmatis; assay: Antimycobacterial activity against Mycobacterium smegmatis atR10 assessed as decrease in drug resistance development at 200 nmol/disc after 2 to 3 days by paper disc method; assay type: functional, organism-based
Method in brief: (§3)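 Mutant M. smegmatis strains were grown in Middlebrook 7H9/OADC/Tween/glycerol to OD600 1.2. Cultures were diluted 1:9:10 (culture:water:M290) and overlaid on M290 agar. Commercial or impregnated paper discs were applied and plates incubated 2–3 days at 37 °C. Inhibition halos were measured to 1 mm, run in triplicate, mean ± SD.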

[20] = system: Mycolicibacterium smegmatis; assay: Antimycobacterial activity against Mycobacterium smegmatis atR17 assessed as decrease in drug resistance development at 200 nmol/disc after 2 to 3 days by paper disc method; assay type: functional, organism-based; method in brief: as §3
[21] = system: Mycolicibacterium smegmatis MC2 155; assay: Inhibition of STPK in Mycobacterium smegmatis MC2 155 expressing aminoglycoside phophotransferase-8 assessed as growth inhibition at 100 nmol/disk after 18 hrs in presence of kanamycin by paper disk method
[22] = system: Mycolicibacterium smegmatis; assay: Antimycobacterial activity against Mycobacterium smegmatis atR1 assessed as decrease in drug resistance development at 300 nmol/disc after 2 to 3 days by paper disc method; assay type: functional, organism-based; method in brief: as §3
[23] = system: Mycolicibacterium smegmatis; assay: Antimycobacterial activity against Mycobacterium smegmatis atR2 assessed as decrease in drug resistance development at 300 nmol/disc after 2 to 3 days by paper disc method; assay type: functional, organism-based; method in brief: as §3
[24] = system: Mycolicibacterium smegmatis; assay: Antimycobacterial activity against Mycobacterium smegmatis atR11 assessed as decrease in drug resistance development at 300 nmol/disc after 2 to 3 days by paper disc method; assay type: functional, organism-based; method in brief: as §3
[25] = system: Mycolicibacterium smegmatis; assay: Antimycobacterial activity against Mycobacterium smegmatis atR8 assessed as decrease in drug resistance development at 300 nmol/disc after 2 to 3 days by paper disc method; assay type: functional, organism-based; method in brief: as §2
[26] = system: Mycolicibacterium smegmatis; assay: Antimycobacterial activity against Mycobacterium smegmatis atR10 assessed as decrease in drug resistance development at 300 nmol/disc after 2 to 3 days by paper disc method; assay type: functional, organism-based; method in brief: as §3
[27] = system: Mycolicibacterium smegmatis; assay: Antimycobacterial activity against Mycobacterium smegmatis atR14 assessed as decrease in drug resistance development at 300 nmol/disc after 2 to 3 days by paper disc method; assay type: functional, organism-based; method in brief: as §3
[28] = system: Mycolicibacterium smegmatis; assay: Antimycobacterial activity against Mycobacterium smegmatis atR17 assessed as decrease in drug resistance development at 300 nmol/disc after 2 to 3 days by paper disc method; assay type: functional, organism-based; method in brief: as §3
[29] = system: Mycolicibacterium smegmatis; assay: Antimycobacterial activity against Mycobacterium smegmatis atR19 assessed as decrease in drug resistance development at 300 nmol/disc after 2 to 3 days by paper disc method; assay type: functional, organism-based; method in brief: as §3
[30] = system: Mycolicibacterium smegmatis; assay: Antimycobacterial activity against Mycobacterium smegmatis atR33 assessed as decrease in drug resistance development at 300 nmol/disc after 2 to 3 days by paper disc method; assay type: functional, organism-based; method in brief: as §3
[31] = system: Mycolicibacterium smegmatis; assay: Antimycobacterial activity against Mycobacterium smegmatis atR37 assessed as decrease in drug resistance development at 300 nmol/disc after 2 to 3 days by paper disc method; assay type: functional, organism-based; method in brief: as §2
[32] = system: Mycolicibacterium smegmatis; assay: Antimycobacterial activity against Mycobacterium smegmatis atR40 assessed as decrease in drug resistance development at 300 nmol/disc after 2 to 3 days by paper disc method; assay type: functional, organism-based; method in brief: as §2
[33] = system: Mycolicibacterium smegmatis MC2 155; assay: Inhibition of STPK in Mycobacterium smegmatis MC2 155 expressing aminoglycoside phophotransferase-8 assessed as growth inhibition at 5 nmol/disk after 18 hrs in presence of kanamycin by paper disk method

Compound	inhibition zone (IZ) [1] [mm]	MIC [2] [µM]	MIC [3] [µM]	MIC [4] [µM]	MIC [5] [µg/mL]	MIC [6] [µg/mL]	MIC [7] [µg/mL]	MIC [8] [µg/mL]	MIC [9] [µg/mL]	MIC [10] [µg/mL]	MIC [11] [µg/mL]	MIC [12] [µg/mL]	MIC [13] [µg/mL]	MIC [14] [µg/mL]	MIC [15] [µg/mL]	MIC [16] [µg/mL]	inhibition zone (IZ) [21] [mm]	Activity [22]	Activity [23]	Activity [24]	also measured
c1cn(-c2nnc3nccn3n2)cn1	12.8	134 (≈ 25 µg/mL)	171 (≈ 32 µg/mL)	134 (≈ 25 µg/mL)	32 (≈ 171 µM)	32 (≈ 171 µM)	32 (≈ 171 µM)	32 (≈ 171 µM)	32 (≈ 171 µM)	32 (≈ 171 µM)	32 (≈ 171 µM)	32 (≈ 171 µM)	32 (≈ 171 µM)	32 (≈ 171 µM)	32 (≈ 171 µM)	32 (≈ 171 µM)	–	–	–	–	Activity [17]: inactive; Activity [18]: inactive; Activity [19]: inactive; Activity [20]: inactive
Cc1cc(C)n(-c2nnc3ncc(SCc4ccccc4)n3n2)n1	–	3 (≈ 1.01 µg/mL)	94.8 (≈ 32 µg/mL)	59.3 (≈ 20 µg/mL)	> 64	> 64	> 64	> 64	> 64	> 64	> 64	> 64	> 64	> 64	> 64	> 64	13.7	inactive	inactive	inactive	Activity [25]: inactive; Activity [26]: inactive; Activity [27]: inactive; Activity [28]: inactive; Activity [29]: inactive; Activity [30]: inactive; Activity [31]: inactive; Activity [32]: inactive
Cc1cc(C)n(-c2nnc3ncc(SC(C)C)n3n2)n1	13.3	3.5 (≈ 1.01 µg/mL)	221 (≈ 64 µg/mL)	221 (≈ 64 µg/mL)	256 (≈ 885 µM)	256 (≈ 885 µM)	256 (≈ 885 µM)	256 (≈ 885 µM)	512 (≈ 1770 µM)	512 (≈ 1770 µM)	512 (≈ 1770 µM)	512 (≈ 1770 µM)	512 (≈ 1770 µM)	512 (≈ 1770 µM)	512 (≈ 1770 µM)	1020 (≈ 3540 µM)	–	inactive	inactive	inactive	Activity [25]: inactive; Activity [26]: inactive; Activity [27]: inactive; Activity [28]: inactive; Activity [29]: inactive; Activity [30]: inactive; Activity [31]: inactive; Activity [32]: inactive
COc1ccc(OC)c(Sc2cnc3nnc(-n4nc(C)cc4C)nn23)c1	–	–	–	–	–	–	–	–	–	–	–	–	–	–	–	–	9.3	–	–	–	–
Cc1cc(C)n(-c2nnc3nc(-c4ccccc4)c(SC(C)C)n3n2)n1	–	–	–	–	–	–	–	–	–	–	–	–	–	–	–	–	–	–	–	–	inhibition zone (IZ) [33]: 11 mm
CCCCCCCNc1nnc2ncc(Sc3ccccc3)n2n1	12	–	–	–	–	–	–	–	–	–	–	–	–	–	–	–	–	–	–	–	–
